Each structure is given as a SMILES string. Where a SMILES comes first, the peptide text is derived from it. The star is where a group is joined. Cbz = O=C(OCc1ccccc1)*

This assay deals with Her3 (Homo sapiens, UniProt P21860). The assay can be described thus: Western blot of Her3 level in PC9 GR4 cells. In kind it is cell-based. To be noted: combination with TX2-121-1 (0.5 μM), 116-9e 1.0 μM, 17-AAG 0.1 μM. The gist of the method: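 Serum-starved PC9 GR4 cells were treated with test compounds, then stimulated for 30 min with 100 ng/ml NRG. Cells were lysed in Tris/NaCl/EDTA/1% NP-40 buffer with phosphatase and protease inhibitors, and protein was normalised by BCA. Lysates were resolved on 4–12% SDS-PAGE and PVDF blots were probed for p-Her3, Her3, p-Akt (Ser473), Akt, p-Erk1/2 (Thr202/Tyr204) and Erk1/2.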
Sequence of Her3 (P21860 20-1342): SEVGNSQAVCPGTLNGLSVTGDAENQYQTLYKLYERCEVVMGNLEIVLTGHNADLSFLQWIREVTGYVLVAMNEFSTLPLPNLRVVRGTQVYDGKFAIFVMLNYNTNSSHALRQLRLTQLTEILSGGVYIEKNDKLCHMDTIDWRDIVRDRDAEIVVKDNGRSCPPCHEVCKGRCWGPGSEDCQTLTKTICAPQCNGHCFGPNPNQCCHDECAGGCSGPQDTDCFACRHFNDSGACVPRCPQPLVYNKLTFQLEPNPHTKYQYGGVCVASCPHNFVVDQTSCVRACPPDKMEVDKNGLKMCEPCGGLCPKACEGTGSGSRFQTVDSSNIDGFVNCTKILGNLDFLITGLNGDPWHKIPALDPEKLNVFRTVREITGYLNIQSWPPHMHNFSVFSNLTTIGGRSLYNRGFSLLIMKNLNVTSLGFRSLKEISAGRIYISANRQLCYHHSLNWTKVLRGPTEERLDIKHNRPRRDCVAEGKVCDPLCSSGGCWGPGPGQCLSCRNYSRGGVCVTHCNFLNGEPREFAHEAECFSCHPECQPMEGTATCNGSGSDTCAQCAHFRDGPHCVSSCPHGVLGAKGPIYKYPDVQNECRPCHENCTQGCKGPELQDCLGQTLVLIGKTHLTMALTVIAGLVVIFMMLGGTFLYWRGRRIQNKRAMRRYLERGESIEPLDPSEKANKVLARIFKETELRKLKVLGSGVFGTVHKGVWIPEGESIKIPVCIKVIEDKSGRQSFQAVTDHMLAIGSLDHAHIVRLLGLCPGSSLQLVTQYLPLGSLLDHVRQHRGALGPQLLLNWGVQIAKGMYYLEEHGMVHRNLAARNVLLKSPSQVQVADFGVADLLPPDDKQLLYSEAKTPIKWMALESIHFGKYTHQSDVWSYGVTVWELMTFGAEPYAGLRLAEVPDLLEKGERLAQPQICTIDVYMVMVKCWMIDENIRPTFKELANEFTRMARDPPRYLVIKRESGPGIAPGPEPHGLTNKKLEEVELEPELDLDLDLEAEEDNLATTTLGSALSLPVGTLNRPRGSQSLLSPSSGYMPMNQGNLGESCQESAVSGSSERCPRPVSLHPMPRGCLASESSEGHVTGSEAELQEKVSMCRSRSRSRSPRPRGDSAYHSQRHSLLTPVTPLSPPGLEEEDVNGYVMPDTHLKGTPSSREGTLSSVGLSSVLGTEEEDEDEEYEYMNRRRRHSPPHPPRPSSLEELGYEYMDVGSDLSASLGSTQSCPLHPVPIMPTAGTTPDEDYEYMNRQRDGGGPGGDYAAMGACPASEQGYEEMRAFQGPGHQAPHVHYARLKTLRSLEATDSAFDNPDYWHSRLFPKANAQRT
On to `CC1=C(C(=O)OCc2ccccc2)C(c2ccc(-c3ccccc3)cc2)NC(=O)N1CCCCCC(=O)O` (stereo not drawn) [116-9e, 4-[1,1′-biphenyl]-4-yl-3,4-dihydro-6-methyl-2-oxo-5-[(phenylmethoxy)carbonyl]-1(2H)-pyrimidinehexanoic acid], for which the “effect on TX2-121-1 induced Her3 degradation” value (“effect” for short) is on record as “enhanced degradation of Her3”. Regarding `CC(C)C[C@@H](C=O)NC(=O)[C@H](CC(C)C)NC(=O)[C@H](CC(C)C)NC(=O)OCc1ccccc1` [MG132] (Cbz-Leu-Leu-Leu-aldehyde), the “effect” value is listed as “diminished”. On to `C=CCNC1=C2C[C@@H](C)C[C@H](OC)[C@H](O)[C@@H](C)/C=C(\C)[C@H](OC(N)=O)[C@@H](OC)/C=C\C=C(/C)C(=O)NC(=CC1=O)C2=O` [17-AAG, 17-N-allylamino-17-demethoxygeldanamycin], for which the “effect” value was “enhanced degradation of Her3”.

Source of the values: paper PMC4232461 (Nature chemical biology, 2014).
